Screens from PubChem.
HUVEC inhibit = human endothelial cell proliferation inhibition; viability, % at 10 µM (by protocol); HUVEC proliferation, CellTiter-Glo luminescence, 72 h; stronger effect = lower value; 1.1% of 86,000 active;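 active = viability at or below 30%; inactive = viability above 30%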;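 note: 100% = median luminescence of DMSO-only cell control wells on each plate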
Pyk2 oligo antag = antagonists of human Pyk2 oligomerization. Q14289. Q293 cells, Pyk2 FERM NanoBiT luminescence; stronger effect = lower value. z-score (the deposit names both 25 µM and 10 µM). 0.83% of 99,000 active;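 active = Z-score of -3 or lower, scaled per plate to the spread of control and sample wells; inactive = z-score above -3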;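 note: negative z-score means lost luminescence so less FERM oligomerization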
H69AR inhibit = growth inhibitors of human H69AR lung tumor cells; H69AR lung tumor viability, ATP luminescence, 72 h; stronger effect = lower value; viability, % at 10 µM; 6% of 85,000 active;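 active = viability at or below 40%; inactive = viability above 40%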;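 note: multidrug resistant small cell line overexpressing MRP-1 efflux transporter; 100% = mean luminescence of untreated control wells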
bCat KO growth = beta-catenin-lacking colon tumor cell growth suppression; HCT116 beta-catenin knockout viability, CellTiter-Glo, 60 h; stronger effect = lower value; viability, % at 10 µM; 1.5% of 140,000 active; AID 818;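 active = viability at or under a set limit, the compound median less 4 SD, cut at about 6% in these data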;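 note: 0% = Hyamine 1622 control at 20 µM and 100% = untreated cell control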
PTEN del growth = PTEN-deleted cell growth suppression; HCT116 PTEN-null viability, CellTiter-Glo, 60 h; stronger effect = lower value; viability, % at 10 µM; 1.2% of 140,000 active; AID 827;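 active = viability at or below a set limit, 4 SD under the median of all tested compounds, cut at about 3.7% in these data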;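 note: PTEN knockout HCT116 line with beta catenin targeted HCT116 as companion control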
Lung fibro prol = blocks proliferation of human lung fibroblasts. LL 47 human lung fibroblast viability, ATP luminescence; stronger effect = lower value. viability, % at 10 µM. 1.1% of 85,000 active;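 active = viability at or below 50% in the single dose screen; inactive = viability above 50%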;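 note: compound exposure lasted 72 h before the ATP readout; 100% = median luminescence of untreated cell-only wells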
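Test system: LL 47 human lung fibroblasts / Incubation: 72 h compound exposure at 37 °C after overnight plating / Technique: luminescent ATP detection, CellTiter-Glo / Compound dosing: 0.1% DMSO in all compound wells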
An asterisk follows results filed as active; x = not tested or not shown. Many of the other results were omitted from the sample, so hits are more common in it than they were.

SMILES	HUVEC inhibit	Pyk2 oligo antag	H69AR inhibit	bCat KO growth	PTEN del growth	Lung fibro prol
Cc1ccc(-c2cc(C(=O)Nc3nccs3)c3ccccc3n2)o1	x	-0.72	x	71	79	x
CC1=C(C(=O)OC(C)C)C(c2cn(-c3ccccc3)nc2-c2cccs2)NC(=O)N1 (stereo not drawn)	x	x	x	72	71	x
COc1cc(NC(=O)c2ccc(F)cc2)c(OC)cc1Cl	75	-0.46	69	90	86	92
CCOC(=O)C1=C(c2ccccc2)Nc2ncnn2C1c1cccc(OC)c1OC (stereo not drawn)	88	-1.1	39*	91	85	91
CCN(CC)S(=O)(=O)c1ccc(N2CCOCC2)c(NC(=O)CC23CC4CC(CC(Br)(C4)C2)C3)c1	x	x	x	86	95	x
ClC(Cl)(c1nnnn1-c1ccccc1)c1nnnn1-c1ccccc1	x	x	x	1.3*	1.9*	x
CCn1c(C)nc2cc(C(=O)n3cc(C(=O)c4ccccc4O)cn3)ccc21	x	x	x	105	98	x
Cc1cccc(N(C)C(=O)c2cc3cc4ccc(C)cc4nc3o2)c1	60	-1.6	19*	40	42	68
O=C(COC(=O)c1ccccc1NC(=O)C1CC1)c1ccc2c(c1)OCCO2	x	x	x	84	94	x
N#C/C(=C\c1ccc(OCc2ccccc2)cc1)C(=O)Nc1nc2c(s1)CCN(Cc1ccccc1)C2	13*	-0.3	22*	50	30	17*
O=C(NCC1CCCO1)C(=O)NCC(c1ccco1)N1CCN(c2ccccc2F)CC1 (stereo not drawn)	x	x	x	93	84	x
CC(=O)NC(c1ccco1)c1ccc2cccnc2c1O (stereo not drawn)	4.6*	1.9	43	5.1*	6	2.2*
CC(C)Cn1c(=O)c(C(=O)Nc2ccccc2S(N)(=O)=O)c(O)c2ccccc21	x	-2	x	96	81	x
CCCC(c1nnnn1Cc1cccs1)N1CCN(c2nc3ccccc3s2)CC1 (stereo not drawn)	104	-3.5*	85	62	57	95
CCN(CC(=O)Nc1ccc2c(c1)CCC2)Cc1nc2ccccc2c(=O)[nH]1	84	-0.48	33*	75	71	86
Cc1ccc(S(=O)(=O)Nc2ccc(Cl)cc2)cc1NC(=O)c1cc2c(s1)CCCC2	x	x	x	73	67	x
COc1cccc(C2CC(=O)Nc3cc4c(cc32)OCCO4)c1OC(C)C (stereo not drawn)	96	x	27*	84	84	95
CCOC(=O)c1c(C)c(C(=O)N2CCc3ccccc3C2)c(C)n1CC	70	0.22	16*	55	51	92
CCCCCOc1ccc(Br)cc1/C(C)=N/NC1=NCCN1	6.4*	0.92	2.3*	3.1*	4	93
COc1ccccc1C(N)=S	x	x	x	92	96	x
COCc1cc(C)nc(N2CCc3ccccc32)c1C#N	96	0.04	31*	91	80	103
COc1ccc(-n2ncc3c(N4CCCCC4)ncnc32)cc1	66	x	39*	75	76	82
Cc1ccc(CNc2ccc(N3C(=O)CCCC3=O)cc2[N+](=O)[O-])cc1	x	x	x	94	88	x
COc1ccc(-c2nnc(Nc3nc4c(OC)cccc4s3)o2)cc1	2.9*	-0.39	62	7	8	92
Cc1nn2c(N3CCN(C(=O)c4ccco4)CC3)cc(C(C)(C)C)nc2c1-c1ccc(Cl)cc1	x	x	x	79	67	x
SMILES	HUVEC inhibit	Pyk2 oligo antag	H69AR inhibit	bCat KO growth	PTEN del growth	Lung fibro prol
NC(=S)N/N=C\c1ccc(-c2cccc(Cl)c2Cl)o1	22*	-2.7	45	55	63	68
CCOC(=O)c1cnc2ccc(C)cc2c1Nc1ccc(N2CCOCC2)cc1	x	-3*	x	41	36	x
CCn1cc([N+](=O)[O-])c(C(=O)N2N=C(c3ccc4ccccc4c3)CC2c2ccccc2O)n1 (stereo not drawn)	15*	-1.3	86	3.2*	5	80
O=C(NC1CCCCC1)c1sc(N2CCOCC2)nc1-c1ccccc1	x	x	x	70	64	x
CCCCCn1c(SCC#N)nc2cc(C(=O)NC3CCCCC3)ccc2c1=O	67	x	53	x	x	48*
Cc1nc(=O)c(-c2ccccc2)c(C)n1Cc1ccccc1	92	1.4	100	92	102	103
CCN(c1cccc(C)c1)S(=O)(=O)c1ccc2c3c(cccc13)C(=O)N2	99	-3.1*	60	77	94	90
C=CCn1c(=O)/c(=C/c2ccc(Cl)cc2)s/c1=C(/C#N)c1nnc2n1CCCCC2	68	-2	22*	48	46	83
